Assay outcomes as filed in PubChem.
An excerpt weighted towards active compounds, which were near 3.4% of everything screened.
TMEM16A act – mouse TMEM16A channel activation, primary screen. Q8BHY3. B-score at 10 µM. AID 623877. HEK293 TMEM16A/YFP-H148Q/I152L, iodide quench fluorescence; stronger effect = lower value. hit rate 0.3% among 340,000;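 active = fluorescence-ratio B-score plate-corrected deviation score at least 3 library SD below zero, with starting fluorescence score within 5 deviations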;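 note: channel opened by trigger with iodide after compound preincubation; score built on the fluorescence ratio of max minus min over baseline; more negative score means more quench and so TMEM16A activation or potentiation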
Target sequence (Q8BHY3 whole entry, looked up): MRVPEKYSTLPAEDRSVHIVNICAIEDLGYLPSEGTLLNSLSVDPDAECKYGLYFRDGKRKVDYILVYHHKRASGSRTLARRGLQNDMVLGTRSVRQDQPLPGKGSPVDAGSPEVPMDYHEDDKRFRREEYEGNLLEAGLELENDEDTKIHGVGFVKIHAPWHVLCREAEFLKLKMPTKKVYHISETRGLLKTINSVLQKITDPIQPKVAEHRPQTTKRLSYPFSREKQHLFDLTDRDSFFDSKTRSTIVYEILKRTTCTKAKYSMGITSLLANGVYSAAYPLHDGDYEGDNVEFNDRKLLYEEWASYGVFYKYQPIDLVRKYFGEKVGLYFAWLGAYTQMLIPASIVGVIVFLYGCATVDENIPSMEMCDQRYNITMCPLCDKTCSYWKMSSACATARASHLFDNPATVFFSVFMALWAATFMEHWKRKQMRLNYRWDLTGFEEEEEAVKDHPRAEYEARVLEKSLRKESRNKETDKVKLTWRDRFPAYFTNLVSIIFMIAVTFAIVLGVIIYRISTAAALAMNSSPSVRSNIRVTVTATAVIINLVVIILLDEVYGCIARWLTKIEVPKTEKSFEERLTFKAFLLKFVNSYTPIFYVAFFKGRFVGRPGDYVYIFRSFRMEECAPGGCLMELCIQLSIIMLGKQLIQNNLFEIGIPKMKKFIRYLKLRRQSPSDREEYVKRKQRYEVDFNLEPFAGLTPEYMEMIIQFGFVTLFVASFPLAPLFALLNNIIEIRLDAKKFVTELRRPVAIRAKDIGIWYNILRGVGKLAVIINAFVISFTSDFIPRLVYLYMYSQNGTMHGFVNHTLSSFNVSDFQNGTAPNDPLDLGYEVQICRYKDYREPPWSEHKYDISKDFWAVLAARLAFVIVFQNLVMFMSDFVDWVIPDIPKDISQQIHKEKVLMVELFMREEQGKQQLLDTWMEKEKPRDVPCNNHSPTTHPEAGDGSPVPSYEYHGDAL
MC4R barr agon – agonists of human melanocortin 4 receptor (MC4R) beta-arrestin | P32245 | U2OS MC4R beta-arrestin complementation, luminescence; percent of melanotan II response, DMSO zero | activation, % at 8.9 µM | hit rate 0.98% among 360,000 | AID 540308;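 active = activation above a per-plate cutoff, the mean activation of sample wells on that plate plus 3 SD, cut at about 8% in these data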
beta cell repl – MIN6 beta-cell proliferation induction | MIN6 cells proliferation, ATPlite luminescence, 48 h; cells starved in 0.2% serum; 100% = growth in 10% serum | proliferation, % at 10 µM | hit rate 0.29% among 330,000 | AID 2380;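 active = compounds whose signal lies at least 3.5 SD above the mean of all wells on their plate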
TMEM16A inh – blocks the mouse calcium-activated chloride channel TMEM16A | normalized B-score (activity score, 25-100; higher = stronger inhibition) at 10 µM | hit rate 1.2% among 310,000 | Q8BHY3 | HEK293 TMEM16A/YFP iodide influx fluorescence, ionomycin;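 active = ratio plate-corrected score three or more library SD toward inhibition, starting fluorescence score within five deviations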;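 note: score derived from kinetic fluorescence span divided by baseline fluorescence per well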
m5-HT2A agonist – activates the mouse 5-HT2A serotonin receptor. CHO-K1 mHTR2A beta-arrestin complementation, luminescence; percent of 30 µM serotonin response. activation, % at 7.6 µM. hit rate 0.66% among 360,000. AID 624169;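 active = activation above a run cutoff, the mean activation of all tested compounds plus 3 SD, cut at about 14% in these data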
MC4R antagonist – antagonists of human melanocortin 4 receptor (MC4R); inhibition, % at 6.5 µM; AID 540295; MC4R-expressing cells, MTII-stimulated cAMP, LANCE TR-FRET; hit rate 0.48% among 360,000;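 active = inhibition above its plate's cutoff, the mean of tested wells on that plate plus 3 SD, cut at about 29% in these data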
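Assay system: U2OS cells stably expressing human melanocortin 4 receptor (MC4R) / Dosing: 6.5 µM / Timing: compound 30 min, challenge 1 h, detection 1 h / Measured by: Eu-cAMP/anti-cAMP TR-FRET, emission 671 nm / Replicates: singlicate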
MOR ag counter – OPRM1 agonism in mouse HTR2A counterscreen. shares compounds with m5-HT2A agonist. U2OS OPRM1 beta-arrestin PathHunter, luminescence; DMSO 0%, DAMGO 9.3 µM 100%. activation, % at 9.3 µM. hit rate 5.3% among 2,300;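 active = mean activation above the mean of DMSO-only wells plus 3 SD, cut at about 0.5% in these data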
m5-HT2A ag conf – confirmation of mouse HTR2A serotonin receptor agonists. AID 624381. shares compounds with m5-HT2A agonist. hit rate 19% among 2,300. CHO-K1 PathHunter beta-arrestin recruitment, luminescence; DMSO 0%, 30 µM serotonin 100%. activation, % at 7.6 µM;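 active = mean activation across triplicates above the hit threshold derived in the original primary screen, cut at about 15% in these data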
Hits are given with their value; i = inactive; nt = no result shown.

SMILES	TMEM16A act	MC4R barr agon	beta cell repl	TMEM16A inh	m5-HT2A agonist	MC4R antagonist	MOR ag counter	m5-HT2A ag conf
COc1ccc(-c2noc(CN(C(=O)c3ccc4c(c3)OCO4)C(C)C)n2)cc1OC	i	i	i	i	16	i	i	i
Cc1c(-c2ccccc2)[nH]n2c(=O)c3c(nc12)CCCC3	i	i	i	i	44	i	i	15
Oc1cc2c(c(Cl)c1O)CCNCC2c1ccccc1 (centres undefined)	i	i	i	i	24.0	i	i	100.2
COc1ccccc1Nc1nnc(SCC(=O)N2CC(=O)Nc3ccccc32)s1	i	i	i	i	17.9	i	i	i
CC(C)(C)Nc1nc2ccc([N+](=O)[O-])cc2o1	i	i	i	i	14.7	i	i	i
Cc1nnc(SCC(=O)N(C)c2c(N)n(Cc3ccccc3)c(=O)[nH]c2=O)n1Cc1ccccc1	i	i	i	i	29	i	i	i
O=C(CCl)Nc1ccc(N=Nc2ccccc2)cc1	i	i	nt	nt	i	i	nt	nt
O=C(C1CC(=O)N(c2ccc3c(c2)OCCO3)C1)N1CCN(S(=O)(=O)c2ccccc2F)CC1 (centres undefined)	i	i	nt	nt	18	i	i	i
CCOC(=O)C(=CNc1ccc2c(c1)CCN2C(C)=O)C(=O)OCC	i	i	i	i	19.2	i	i	i
COc1ccc(Cn2c(=O)[nH]c3cc(C(=O)N4CCN(c5ccccc5OC)CC4)ccc3c2=O)cc1	i	i	i	i	i	i	nt	nt
CC1=C(C(=O)N2CCCCCC2)CC(CC(=O)NCCN2CCOCC2)C(=O)N1CCCN1CCCC1=O (centres undefined)	nt	nt	nt	nt	i	nt	nt	nt
COc1ccc(NC(=O)C2(C)CCN2Cc2ccc(C(C)C)cc2)cc1OC (centres undefined)	nt	i	nt	nt	i	i	nt	nt
COc1cc2c(cc1OC)C1=C(C#N)CC/C(=N\S(=O)(=O)c3cccc(Cl)c3)N1CC2	i	i	i	i	i	i	nt	nt
CC(=O)c1ccc(OCCCC(=O)Nc2cc(S(=O)(=O)N(C)C)ccc2C)cc1	i	i	i	i	i	i	nt	nt
O=C(C[C@H]1CC[C@@H](NS(=O)(=O)c2ccccc2)[C@@H](CO)O1)NCc1ccc(Cl)c(Cl)c1	nt	nt	nt	nt	i	nt	nt	nt
Cc1cc(Cl)ccc1OCC(=O)N/N=C/c1ccncc1	i	i	i	i	i	i	nt	nt
CCn1ccnc1CN(C)C(=O)C1CCC(=O)N(Cc2cccc(C(F)(F)F)c2)C1 (centres undefined)	i	i	i	i	15.4	i	i	i
C=CCNC(=O)/C(C#N)=C/c1c(C)nn(-c2ccccc2)c1Cl	i	i	i	i	i	i	nt	nt
COc1cc(C(=O)N2CCN(C3CCCCC3)CC2)cc(OC)c1OC	i	i	i	i	14.6	i	i	i
Cc1cccc(N2C(=O)C3C4C=CC(C4)C3C2=O)c1 (centres undefined)	i	i	i	i	22	i	i	i
Cc1c(NC(=O)C2CC(c3ccc(F)cc3)=NO2)c(=O)n(-c2ccccc2)n1C (centres undefined)	i	i	i	i	14.6	i	i	i
OC(COc1ccccc1F)CN1CCC(Cc2ccccc2)CC1 (centres undefined)	i	i	i	i	i	i	nt	nt
COc1ccc(CCN(C)CCCC(C#N)(c2ccc(OC)c(OC)c2)C(C)C)cc1OC (centres undefined)	i	i	nt	nt	i	i	nt	nt
COc1ccc(C(C)(O)c2nc(-c3cccc(O)c3)cs2)cc1 (centres undefined)	nt	i	nt	nt	i	i	nt	nt
Cc1ccc(C(=O)N2CCN(c3ncnc4c(C)csc34)CC2)cc1	i	i	i	i	i	i	nt	nt
SMILES	TMEM16A act	MC4R barr agon	beta cell repl	TMEM16A inh	m5-HT2A agonist	MC4R antagonist	MOR ag counter	m5-HT2A ag conf
Cc1ccc2[nH]c(-c3ccccc3)c(CN3CCCC3)c(=O)c2c1	i	i	i	i	20.4	i	i	i
COc1ccc(-c2ccc(CN3C(C(C)C)C(=O)N(Cc4cn(CCC5OCCO5)nn4)CCS3(=O)=O)cc2)cc1 (centres undefined)	nt	i	nt	nt	i	i	nt	nt
C[N+](C)(CCOc1ccccc1)Cc1ccccc1	i	i	nt	nt	35	i	1.6	i
CCOc1ccccc1N1CCN(Cc2ccco2)CC1	i	i	i	i	i	i	nt	nt
C=CCN1CCc2c(cc(O)c(O)c2Cl)C(c2ccccc2)C1 (centres undefined)	i	i	i	i	60.3	i	i	147.6
CC(=O)OCC1=C(C(=O)O)N2C(=O)C(NC(=O)c3ccc(F)cc3)C2SC1 (centres undefined)	i	i	i	i	i	i	nt	nt
CC1(C)N=C(N)N=C(N)N1c1cc(Cl)ccc1Cl	nt	i	nt	nt	23	i	i	i
CCC1CCCCN1Cc1nc2c(c(=O)n(C)c(=O)n2C)n1CCC(C)C (centres undefined)	i	i	i	i	20	i	i	i
OC1(Cc2cc(-c3ccccc3)no2)CCN(CCCc2ccccc2)CC1	i	i	i	i	i	i	nt	nt
COc1ccccc1C(=O)C1CCCN(Cc2ccc3c(c2)OCCO3)C1 (centres undefined)	i	i	i	i	32.8	i	i	15.5
CCCC[C@@H]1CNC(=S)N1CCc1cccc(F)c1	i	i	i	i	14.6	i	i	i
O=C(CSc1cccc[n+]1[O-])Nc1cc(Cl)ccc1[N+](=O)[O-]	i	i	i	nt	i	i	nt	nt
CC(=O)Nc1ccc(Br)c2ccccc12	i	i	i	i	i	i	nt	nt
COc1cccc(CNS(=O)(=O)c2cc3c4c(c2)CCN4C(=O)CC3)c1	i	i	i	i	18	i	i	i
O=c1[nH]ccc2c(O)cccc12	i	i	i	i	16.2	i	0.7	i
COc1ccc(C(CNC(=O)c2ccc(OCc3c(C)noc3C)cc2)N2CCCC2)cc1 (centres undefined)	i	i	i	nt	i	i	nt	nt
Cc1ccc(S(=O)(=O)N2CCC(C(=O)N3CCC3)CC2)cc1	i	i	i	i	17	i	i	i
